The values below come from ChEMBL document CHEMBL3817796, “Discovery of Novel 15-Lipoxygenase Activators To Shift the Human Arachidonic Acid Metabolic Network toward Inflammation Resolution” (J Med Chem, 2016).

Each structure is given as a SMILES string. Activity calls are given as the source filed them. The rule behind the calls is not given here.

Experiment [1] concerns the target Prostaglandin G/H synthase 1 (Homo sapiens) (UniProt P23219). The experiment can be described thus: Activation of COX1 (unknown origin) assessed as PGG2 to PGH2 conversion by measuring N,N,N',N'-tetramethyl-p-phenylenediamine oxidation at 100 uM by spectrophotometry.
For experiment [2], the target named is T1, Leukotriene A-4 hydrolase (Homo sapiens) (UniProt P09960).
T1 sequence (whole entry): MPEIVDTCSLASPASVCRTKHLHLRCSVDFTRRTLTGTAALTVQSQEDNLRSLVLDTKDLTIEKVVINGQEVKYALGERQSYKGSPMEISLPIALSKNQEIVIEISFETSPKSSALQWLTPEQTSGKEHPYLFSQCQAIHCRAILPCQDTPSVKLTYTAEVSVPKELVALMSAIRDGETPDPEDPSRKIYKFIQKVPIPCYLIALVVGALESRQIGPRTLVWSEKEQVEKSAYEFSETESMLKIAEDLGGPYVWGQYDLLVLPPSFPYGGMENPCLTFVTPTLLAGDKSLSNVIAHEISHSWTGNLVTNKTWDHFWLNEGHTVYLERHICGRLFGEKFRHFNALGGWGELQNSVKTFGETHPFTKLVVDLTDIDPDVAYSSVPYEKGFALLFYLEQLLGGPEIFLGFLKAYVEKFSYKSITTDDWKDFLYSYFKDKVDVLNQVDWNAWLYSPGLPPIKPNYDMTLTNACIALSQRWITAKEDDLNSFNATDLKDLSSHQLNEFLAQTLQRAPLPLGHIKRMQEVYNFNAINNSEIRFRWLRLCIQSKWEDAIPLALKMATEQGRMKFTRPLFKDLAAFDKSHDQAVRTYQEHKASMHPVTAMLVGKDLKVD
The experiment can be described thus: Activation of LTA4H hydrolase activity (unknown origin) assessed as LTB4 formation at 100 uM by enzyme linked immunosorbent assay. The procedure, abridged:
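LTA4H hydrolase activity read as LTB4 formation by ELISA. Compound handled as in the 15-LOX assay.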

The target of experiment [3] is T2, Polyunsaturated fatty acid lipoxygenase ALOX15 (Homo sapiens) (UniProt P16050).
T2 sequence (whole entry): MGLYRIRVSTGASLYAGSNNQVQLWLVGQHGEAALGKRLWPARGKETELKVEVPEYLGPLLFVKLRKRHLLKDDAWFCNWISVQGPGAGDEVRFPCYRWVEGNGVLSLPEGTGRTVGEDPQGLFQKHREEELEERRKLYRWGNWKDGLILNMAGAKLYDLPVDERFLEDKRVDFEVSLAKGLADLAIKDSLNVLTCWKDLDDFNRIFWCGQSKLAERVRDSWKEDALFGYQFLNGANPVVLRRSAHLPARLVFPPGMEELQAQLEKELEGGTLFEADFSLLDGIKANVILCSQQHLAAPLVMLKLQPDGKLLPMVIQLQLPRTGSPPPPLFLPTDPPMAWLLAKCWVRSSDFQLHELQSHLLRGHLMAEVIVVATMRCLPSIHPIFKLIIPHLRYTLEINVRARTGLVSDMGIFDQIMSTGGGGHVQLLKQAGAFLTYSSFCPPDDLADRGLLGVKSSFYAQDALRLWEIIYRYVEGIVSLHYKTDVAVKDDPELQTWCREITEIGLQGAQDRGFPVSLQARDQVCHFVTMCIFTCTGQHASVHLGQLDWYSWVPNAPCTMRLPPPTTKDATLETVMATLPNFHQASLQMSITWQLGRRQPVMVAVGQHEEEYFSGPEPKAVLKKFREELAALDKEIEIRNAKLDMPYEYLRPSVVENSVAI
The experiment can be described thus: Activation of 15-LOX in human PMN assessed as 5-HETE production at 6.2 to 40 uM pre-incubated for 15 mins before A23187, Ca2+ and Mg2+ stimulation for 1 hr by LC-MS method. The procedure, abridged:
(§1)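 PMNs preincubated 15 min at 37 °C with compound or vehicle, then stimulated 1 h at 37 °C with 10 μM A23187 plus 2 mM Ca2+ and 2 mM Mg2+. Reactions stopped with cold methanol. Eicosanoids quantified by LC-MS.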

Experiment [4] has as its target T2, Polyunsaturated fatty acid lipoxygenase ALOX15 (Homo sapiens). The experiment can be described thus: Activation of 15-LOX in human PMN assessed as 12-HETE production at 6.2 to 40 uM pre-incubated for 15 mins before A23187, Ca2+ and Mg2+ stimulation for 1 hr by LC-MS method. The procedure, abridged:
as §1

Experiment [5] shares this target. The experiment can be described thus: Activation of 15-LOX in human whole blood assessed as 5-HETE production at 100 uM pre-incubated for 20 mins before stimulation with LPS and A23187 for 120 mins in presence of 2 uM 5-LOX inhibitor Zileuton by LC-MS/MS method. It counts as tissue-based. Put shortly: (§2)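 Human blood preincubated 20 min at 37 °C with DMSO vehicle or compound in DMSO. LPS added at 100 μg/mL for 24 h at 37 °C, then A23187 at 20 μg/mL final. Samples frozen in liquid nitrogen at time points, lysed by freeze–thaw, with PGB2 internal standard. Analysed by C18 LC-MRM MS, negative ion. Change = control-normalized concentration minus 1, ×100%; 120 min value from AUC.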

The target is the same in experiment [6]. The experiment can be described thus: Activation of 15-LOX in human whole blood assessed as LTB4 production at 100 uM pre-incubated for 20 mins before stimulation with LPS and A23187 for 120 mins in presence of 2 uM 5-LOX inhibitor Zileuton by LC-MS/MS method. The experiment is classed as tissue-based. Put shortly:
as §2

For experiment [7] the target is unchanged. The experiment can be described thus: Activation of 15-LOX in human whole blood assessed as 13-HODE production at 100 uM pre-incubated for 20 mins before stimulation with LPS and A23187 for 120 mins in presence of 2 uM 5-LOX inhibitor Zileuton by LC-MS/MS method. The experiment is classed as tissue-based. The procedure, abridged:
as §2

Experiment [8] shares this target. The experiment can be described thus: Activation of 15-LOX in human whole blood assessed as reduction in 5-HETE production at 100 uM pre-incubated for 20 mins before stimulation with LPS and A23187 for 120 mins in presence of 2 uM […] inhibitor Zileuton by LC-MS/MS method. The experiment is classed as tissue-based. Put shortly: as §2

Prostaglandin G/H synthase 1 (Homo sapiens), sequence (P23219 whole entry): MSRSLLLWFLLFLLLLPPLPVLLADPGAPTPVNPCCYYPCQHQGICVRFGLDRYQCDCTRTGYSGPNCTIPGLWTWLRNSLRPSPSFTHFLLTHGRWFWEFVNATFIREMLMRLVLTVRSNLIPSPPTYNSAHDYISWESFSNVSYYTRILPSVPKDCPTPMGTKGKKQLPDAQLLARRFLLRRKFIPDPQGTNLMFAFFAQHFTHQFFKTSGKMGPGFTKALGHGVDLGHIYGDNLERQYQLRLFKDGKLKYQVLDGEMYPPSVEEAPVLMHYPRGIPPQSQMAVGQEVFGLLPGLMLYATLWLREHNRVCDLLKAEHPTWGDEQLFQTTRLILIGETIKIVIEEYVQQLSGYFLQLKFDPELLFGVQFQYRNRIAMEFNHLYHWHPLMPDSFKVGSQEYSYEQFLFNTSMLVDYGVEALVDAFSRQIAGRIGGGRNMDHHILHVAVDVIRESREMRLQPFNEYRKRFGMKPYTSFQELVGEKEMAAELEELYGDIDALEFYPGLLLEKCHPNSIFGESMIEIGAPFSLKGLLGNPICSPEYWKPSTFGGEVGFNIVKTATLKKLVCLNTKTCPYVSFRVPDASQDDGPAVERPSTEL

As to `CN1CCN(CC(=O)N2N=C3/C(=C/c4ccccc4)CCCC3C2c2ccccc2)CC1` (stereo not drawn), the Activity in experiment [1] was below 5%; in experiment [2], below 5%; in experiment [5], 59%; in experiment [6], 54%; in experiment [7], 67%. For the same compound, the outcome in experiment [3], in experiment [4] and in experiment [8] was Active.
